Source: PMC5074845 (ACS chemical biology, 2016)
“And” between values parts separate entries of the source, which are not always exact repeats. Equal values may be shown once. Read-outs that look alike come from different tables or passages of the source. Each block holds one molecule with its values, some of them ahead of it.

Assays:
[1] = biological target: T1, NAPE-PLD (Homo sapiens, UniProt Q6IQ20); assay: Elastic incoherent neutron scattering; settings: DCA ~10 times the concentration of the enzyme, 280-307 K, D2O buffer
T1 sequence (Q6IQ20 48-393 limits assumed): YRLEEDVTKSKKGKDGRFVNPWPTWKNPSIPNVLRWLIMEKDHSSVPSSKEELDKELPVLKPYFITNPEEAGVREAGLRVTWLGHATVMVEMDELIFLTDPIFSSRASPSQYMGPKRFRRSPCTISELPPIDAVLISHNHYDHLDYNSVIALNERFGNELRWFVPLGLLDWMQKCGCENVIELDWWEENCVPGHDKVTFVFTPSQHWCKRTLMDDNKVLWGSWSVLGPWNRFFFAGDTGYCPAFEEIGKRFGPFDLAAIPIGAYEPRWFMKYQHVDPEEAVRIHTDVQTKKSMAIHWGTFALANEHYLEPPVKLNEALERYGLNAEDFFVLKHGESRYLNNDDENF
How it was run: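 Purified enzyme in D2O (five exchanges against 100× volume) at 100 mg/mL, with DCA at 0.00, 0.05, 0.15, 0.50 or 1.00% w/v (DCA:enzyme ratios 0–10). Elastic spectra were collected at […], ~3 h per point, on IN13 (up to 100 ps). <u2> came from the slope of ln elastic intensity versus Q2. Force constant came from the <u2>-versus-T slope under a quasi-harmonic approximation.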

[2] = biological target: T1, NAPE-PLD; assay: Binding kinetics by surface plasmon resonance; settings: for binding affinity compared with another bile acid: SPR, 25 °C, comparison in words
[3] = biological target: T1, NAPE-PLD; assay: Fluorescence-based NAPE-PLD activity assay with substrate PED6; format: biochemical
How it was run: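 Recombinant human enzyme, purified by amylose then Ni-affinity and size exclusion. Enzyme at 25 nM in 50 mM Tris-HCl pH 8 was pre-incubated 1 h at room temperature with test bile acids (0–5 mM). PED6 was added to 10 μM final (1% DMSO/ethyl acetate). Fluorescence was read after 30 min at 25 °C in the dark ([…] filters). Monohydroxy bile acid was run with 0.2% w/v DCA.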

[4] = system: NAPE-PLD; settings: without bile acid; cited from earlier work
[5] = biological target: T1, NAPE-PLD; assay: Enzyme kinetics by UPLC-MS/MS in the presence of DCA; format: biochemical; settings: for Km / maximum velocity (Vmax): DCA 0.2% w/v, 37 °C, 15 min, UPLC-MS/MS
How it was run: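 Recombinant enzyme was incubated with varying N-arachidonoyl-PE or N-palmitoyl-PE in 0.05 M Tris-HCl pH 7.4 with 0.2% w/v DCA, 15 min, 37 °C. Reactions were stopped with cold acetonitrile containing AEA-d4 or PEA-d4 internal standard, centrifuged, and the organic layer taken. Products (AEA, PEA) were quantified by UPLC-MS/MS MRM in positive ESI against weighted (1/x) calibration curves. Runs were in triplicate. Km and Vmax came from Michaelis–Menten fits.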

- effect on protein flexibility (force constant k, mean square displacement) [1]: the system lost flexibility
- Kd [2]: ~43 µM
Molecule: C[C@H](CCC(=O)O)[C@H]1CC[C@H]2[C@@H]3CC[C@@H]4C[C@H](O)CC[C@]4(C)[C@H]3C[C@H](O)[C@]12C [DCA, deoxycholic acid]

- EC50 ([3]; read-out: EC50 of enzyme activation, enzyme 25 nM, PED6 substrate, 25 °C, 30 min): ~3600 µM
Molecule: C[C@H](CCC(=O)NCC(=O)O)[C@H]1CC[C@H]2[C@@H]3[C@H](O)C[C@@H]4C[C@H](O)CC[C@]4(C)[C@H]3CC[C@]12C [GCDG]

Molecule: C[C@H](CCC(=O)NCCS(=O)(=O)O)[C@H]1CC[C@H]2[C@@H]3[C@H](O)C[C@@H]4C[C@H](O)CC[C@]4(C)[C@H]3C[C@H](O)[C@]12C [TCA, taurocholic acid]
- binding affinity compared with another bile acid [2]: ~tenfold lower

- Km [5]: ~9 µM and 9.2 µM
Molecule: N-palmitoyl-phosphatidylethanolamine [N-palmitoyl-PE]
- Vmax [4]: ~ 98 nmol/min/mg
- maximum velocity (Vmax) [5]: 155.8 (± 38.36) nmol/min/mg protein and ~ 156 nmol/min/mg protein

- Kd [2]: ~20 µM
Molecule: C[C@H](CCC(=O)O)[C@H]1CC[C@H]2[C@@H]3CC[C@@H]4C[C@H](O)CC[C@]4(C)[C@H]3CC[C@]12C [LCA, lithocholic acid]
- effect on NAPE-PLD enzyme activity ([3]; bile acid alone, PED6 substrate): not able alone to solubilize the substrate and activate the membrane enzyme

- EC50 [3]: ~4300 µM
- Kd [2]: ~25 µM
Molecule: C[C@H](CCC(=O)O)[C@H]1CC[C@H]2[C@@H]3[C@H](O)C[C@@H]4C[C@H](O)CC[C@]4(C)[C@H]3CC[C@]12C [CDCA, chenodeoxycholic acid]

Molecule: C[C@H](CCC(=O)NCCC[N+](C)(C)CCCS(=O)(=O)[O-])[C@H]1CC[C@H]2[C@@H]3[C@H](O)C[C@@H]4C[C@H](O)CC[C@]4(C)[C@H]3C[C@H](O)[C@]12C [CHAPS]
- binding affinity compared with another bile acid [2]: ~tenfold lower

- Km [5]: ~9 µM and 9.6 µM
- rate of hydrolysis compared with N-palmitoyl-phosphatidylethanolamine ([5]; in the presence of deoxycholic acid): ~ 7 times
Molecule: N-arachidonyl-phosphatidylethanolamine [N-arachidonoyl-PE]
- Vmax [4]: ~ 73 nmol/min/mg
- maximum velocity (Vmax) [5]: 1131 (± 124.4) nmol/min/mg protein and ~ 1131 nmol/min/mg protein

- Kd [2]: ~403 µM
- binding affinity compared with another bile acid [2]: ~tenfold lower binding affinity
Molecule: C[C@H](CCC(=O)O)[C@H]1CC[C@H]2[C@@H]3[C@H](O)C[C@@H]4C[C@H](O)CC[C@]4(C)[C@H]3C[C@H](O)[C@]12C [CA, cholic acid]

- Kd [2]: ~70 µM
Molecule: CC(=O)O[C@H]1C[C@@]2(C)[C@@H](C[C@@H](O)[C@H]3[C@@]4(C)CC[C@@H](O)[C@@H](C)[C@@H]4CC[C@@]32C)/C1=C(\CCC=C(C)C)C(=O)O [FA, fusidic acid]
